Test results: ChEMBL document CHEMBL1255554, “9-Dihydroerythromycins as non-antibiotic motilin receptor agonists” (Bioorg Med Chem Lett, 2010)
≈ marks a conversion by molar mass, not a printed value.

Experiments:
Motilin receptor = Motilin receptor (Oryctolagus cuniculus, UniProt A5A4K8); test: Agonist activity at motilin receptor in rabbit smooth muscle assessed as increase of muscle contraction; assay type: functional
Streptococcus pneumoniae = test: Antibacterial activity against erythromycin-sensitive Streptococcus pneumoniae ATCC 6301; assay type: functional
Summary of the method: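 Minimal growth inhibitory concentration (MIC) determined against the highly erythromycin-sensitive strain Streptococcus pneumoniae ATCC6301.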

[1] = molecular target: Motilin receptor (Oryctolagus cuniculus) (UniProt A5A4K8); test: Agonist activity at motilin receptor in rabbit smooth muscle assessed as increase of muscle contraction at EC90 concentration treated three cycles of administration measured after 4th dose; assay type: functional
Summary of the method: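 Rabbit smooth muscle strip contractility assay. Drug given at its EC90 concentration for three cycles of administration and washout. The contractile response is expressed as % response at the 4th dose.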

hERG (KCNH2) = hERG (KCNH2) (Homo sapiens, UniProt Q12809); test: Inhibition of human ERG expressed in HEK cells at 30 uM; assay type: cell-based, HEK293; settings: HEK cells expressing human ERG
hERG (KCNH2), sequence (Q12809 whole entry): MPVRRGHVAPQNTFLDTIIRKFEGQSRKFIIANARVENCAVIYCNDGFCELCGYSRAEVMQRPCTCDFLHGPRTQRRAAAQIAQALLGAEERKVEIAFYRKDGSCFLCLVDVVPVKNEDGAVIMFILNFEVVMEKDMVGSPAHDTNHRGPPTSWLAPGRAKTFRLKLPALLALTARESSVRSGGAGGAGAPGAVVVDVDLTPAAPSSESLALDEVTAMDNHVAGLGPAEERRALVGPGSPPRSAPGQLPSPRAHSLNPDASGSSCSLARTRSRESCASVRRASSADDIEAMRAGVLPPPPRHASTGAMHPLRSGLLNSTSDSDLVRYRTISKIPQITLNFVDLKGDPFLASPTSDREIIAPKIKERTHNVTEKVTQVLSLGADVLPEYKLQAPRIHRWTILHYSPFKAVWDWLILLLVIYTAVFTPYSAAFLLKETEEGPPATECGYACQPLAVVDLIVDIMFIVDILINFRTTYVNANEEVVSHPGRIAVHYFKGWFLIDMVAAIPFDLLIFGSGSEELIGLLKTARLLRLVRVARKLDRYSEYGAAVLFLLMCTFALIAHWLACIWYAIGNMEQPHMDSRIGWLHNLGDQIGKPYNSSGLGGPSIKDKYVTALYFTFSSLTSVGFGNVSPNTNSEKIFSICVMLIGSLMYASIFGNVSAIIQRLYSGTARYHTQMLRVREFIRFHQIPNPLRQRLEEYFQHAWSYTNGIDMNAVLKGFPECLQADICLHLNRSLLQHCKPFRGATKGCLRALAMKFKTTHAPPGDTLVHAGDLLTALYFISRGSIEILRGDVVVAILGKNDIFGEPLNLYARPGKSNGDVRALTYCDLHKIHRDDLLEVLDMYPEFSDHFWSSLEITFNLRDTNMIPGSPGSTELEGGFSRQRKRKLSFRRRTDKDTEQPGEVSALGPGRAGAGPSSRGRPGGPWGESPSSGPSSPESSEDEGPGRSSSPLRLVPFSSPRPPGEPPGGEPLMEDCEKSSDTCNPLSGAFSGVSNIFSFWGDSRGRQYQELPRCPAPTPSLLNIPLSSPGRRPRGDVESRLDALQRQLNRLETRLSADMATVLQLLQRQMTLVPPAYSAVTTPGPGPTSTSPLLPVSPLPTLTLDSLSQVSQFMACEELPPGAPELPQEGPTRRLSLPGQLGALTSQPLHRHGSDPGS

Motilin receptor, sequence (A5A4K8 whole entry): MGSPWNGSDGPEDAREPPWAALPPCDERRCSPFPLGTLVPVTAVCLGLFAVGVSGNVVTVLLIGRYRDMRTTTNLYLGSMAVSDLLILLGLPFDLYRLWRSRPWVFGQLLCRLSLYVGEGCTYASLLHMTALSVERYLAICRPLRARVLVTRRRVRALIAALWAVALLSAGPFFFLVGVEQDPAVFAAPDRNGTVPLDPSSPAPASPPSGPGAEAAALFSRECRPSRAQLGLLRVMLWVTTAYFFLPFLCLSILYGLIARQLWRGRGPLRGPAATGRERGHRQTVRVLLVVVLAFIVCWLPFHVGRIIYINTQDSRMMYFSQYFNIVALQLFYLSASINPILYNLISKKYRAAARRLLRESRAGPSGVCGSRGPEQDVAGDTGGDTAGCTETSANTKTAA
Motilin receptor (Oryctolagus cuniculus), sequence (A5A4K8 as listed by the source): as the sequence (A5A4K8 whole entry) above

EC50 (Motilin receptor) [µM] | MIC (Streptococcus pneumoniae) [µg/mL] | Activity [1] [%] | Structure (SMILES) | inhibition at 30 µM (hERG (KCNH2)) [%]
2.5 | – | – | CC[C@H]1OC(=O)[C@H](C)[C@@H](O[C@@H]2C[C@@](C)(OC)[C@@H](O)[C@H](C)O2)[C@H](C)[C@@H](O[C@@H]2O[C@H](C)C[C@H](N(C)CC(O)CO)[C@H]2O)[C@](C)(O)C[C@@H](C)[C@H](O)[C@H](C)[C@@H](O)[C@]1(C)O (stereo not given in full) | –
0.46 | > 128 | 93 | CC[C@H]1OC(=O)[C@H](C)[C@@H](O[C@@H]2C[C@@](C)(OC)[C@@H](O)[C@H](C)O2)[C@H](C)[C@@H](O[C@@H]2O[C@H](C)C[C@H](N(C)C[C@@H](C)O)[C@H]2O)[C@](C)(O)C[C@@H](C)[C@H](O)[C@H](C)[C@@H](O)[C@]1(C)O | –
0.7 | – | – | CC[C@H]1OC(=O)[C@H](C)[C@@H](O[C@@H]2C[C@@](C)(OC)[C@@H](O)[C@H](C)O2)[C@H](C)[C@@H](O[C@@H]2O[C@H](C)C[C@H](N(C)CCCO)[C@H]2O)[C@](C)(O)C[C@@H](C)[C@H](O)[C@H](C)[C@@H](O)[C@]1(C)O | –
3.8 | – | – | CC[C@H]1OC(=O)[C@H](C)[C@@H](O[C@@H]2C[C@@](C)(OC)[C@@H](O)[C@H](C)O2)[C@H](C)[C@@H](O[C@@H]2O[C@H](C)C[C@H](N(C)CCF)[C@H]2O)[C@](C)(O)C[C@@H](C)[C@H](O)[C@H](C)[C@@H](O)[C@]1(C)O | –
2 | 64 (≈ 81 µM) | – | CC[C@H]1OC(=O)[C@H](C)[C@@H](O[C@@H]2C[C@@](C)(OC)[C@@H](O)[C@H](C)O2)[C@H](C)[C@@H](O[C@@H]2O[C@H](C)C[C@H](N(C)CC3(C)CC3)[C@H]2O)[C@](C)(O)C[C@@H](C)[C@H](O)[C@H](C)[C@@H](O)[C@]1(C)O | –
0.363 | – | 81 | CC[C@H]1OC(=O)[C@H](C)[C@@H](O[C@@H]2C[C@@](C)(OC)[C@@H](O)[C@H](C)O2)[C@H](C)[C@@H](O[C@@H]2O[C@H](C)C[C@H](N(C)CC(C)C)[C@H]2O)[C@](C)(O)C[C@@H](C)[C@H](O)[C@H](C)[C@@H](O)[C@]1(C)O | –
> 5 | – | – | CC[C@H]1OC(=O)[C@H](C)[C@@H](O[C@@H]2C[C@@](C)(OC)[C@@H](O)[C@H](C)O2)[C@H](C)[C@@H](O[C@@H]2O[C@H](C)C[C@H](N(C)CC(N)=O)[C@H]2O)[C@](C)(O)C[C@@H](C)[C@H](O)[C@H](C)[C@@H](O)[C@]1(C)O | –
0.26 | 32 (≈ 41.9 µM) | 76 | CC[C@H]1OC(=O)[C@H](C)[C@@H](O[C@@H]2C[C@@](C)(OC)[C@@H](O)[C@H](C)O2)[C@H](C)[C@@H](O[C@@H]2O[C@H](C)C[C@H](N(C)C(C)C)[C@H]2O)[C@](C)(O)C[C@@H](C)[C@H](O)[C@H](C)[C@@H](O)[C@]1(C)O | 80
0.21 | 8 (≈ 10.4 µM) | 86 | CC[C@H]1OC(=O)[C@H](C)[C@@H](O[C@@H]2C[C@@](C)(OC)[C@@H](O)[C@H](C)O2)[C@H](C)[C@@H](O[C@@H]2O[C@H](C)C[C@H](N(C)CCO)[C@H]2O)[C@](C)(O)C[C@@H](C)[C@H](O)[C@H](C)[C@@H](O)[C@]1(C)O | –
2.4 | – | – | C=C(C)CN(C)[C@H]1C[C@@H](C)O[C@@H](O[C@@H]2[C@@H](C)[C@H](O[C@@H]3C[C@@](C)(OC)[C@@H](O)[C@H](C)O3)[C@@H](C)C(=O)O[C@H](CC)[C@@](C)(O)[C@H](O)[C@@H](C)[C@@H](O)[C@H](C)C[C@@]2(C)O)[C@@H]1O | –
0.36 | 128 (≈ 164 µM) | 95 | CC[C@H]1OC(=O)[C@H](C)[C@@H](O[C@@H]2C[C@@](C)(OC)[C@@H](O)[C@H](C)O2)[C@H](C)[C@@H](O[C@@H]2O[C@H](C)C[C@H](N(C)C[C@H](C)O)[C@H]2O)[C@](C)(O)C[C@@H](C)[C@H](O)[C@H](C)[C@@H](O)[C@]1(C)O | 16
0.1 | > 128 | 89 | CC[C@H]1OC(=O)[C@H](C)[C@@H](O[C@@H]2C[C@@](C)(OC)[C@@H](O)[C@H](C)O2)[C@H](C)[C@@H](O[C@@H]2O[C@H](C)C[C@H](N(C)CC(C)(C)O)[C@H]2O)[C@](C)(O)C[C@@H](C)[C@H](O)[C@H](C)[C@@H](O)[C@]1(C)O | 25
7.7 | – | – | CC[C@H]1OC(=O)[C@H](C)[C@@H](O[C@@H]2C[C@@](C)(OC)[C@@H](O)[C@H](C)O2)[C@H](C)[C@@H](O[C@@H]2O[C@H](C)C[C@H](N(C)CCOC)[C@H]2O)[C@](C)(O)C[C@@H](C)[C@H](O)[C@H](C)[C@@H](O)[C@]1(C)O | –
0.31 | 32 (≈ 41.2 µM) | – | CC[C@H]1OC(=O)[C@H](C)[C@@H](O[C@@H]2C[C@@](C)(OC)[C@@H](O)[C@H](C)O2)[C@H](C)[C@@H](O[C@@H]2O[C@H](C)C[C@H](N(C)CC3CC3)[C@H]2O)[C@](C)(O)C[C@@H](C)[C@H](O)[C@H](C)[C@@H](O)[C@]1(C)O | –
7.3 | – | – | CC[C@H]1OC(=O)[C@H](C)[C@@H](O[C@@H]2C[C@@](C)(OC)[C@@H](O)[C@H](C)O2)[C@H](C)[C@@H](O[C@@H]2O[C@H](C)C[C@H](N(C)CCN)[C@H]2O)[C@](C)(O)C[C@@H](C)[C@H](O)[C@H](C)[C@@H](O)[C@]1(C)O | –

The next lines start with the compound.

Structure (SMILES) | EC50 (Motilin receptor) [µM] | MIC (Streptococcus pneumoniae) [µg/mL] | Activity [1] [%] | inhibition at 30 µM (hERG (KCNH2)) [%]
CC[C@H]1OC(=O)[C@H](C)[C@@H](O[C@@H]2C[C@@](C)(OC)[C@@H](O)[C@H](C)O2)[C@H](C)[C@@H](O[C@@H]2O[C@H](C)C[C@H](N(C)C(C)C)[C@H]2O)[C@](C)(O)C[C@@H](C)[C@H](O)[C@H](C)[C@@H](O)[C@H]1C | 0.106 | 128 (≈ 171 µM) | 79 | –
CC[C@H]1OC(=O)[C@H](C)[C@@H](O[C@@H]2C[C@@](C)(OC)[C@@H](O)[C@H](C)O2)[C@H](C)[C@@H](O[C@@H]2O[C@H](C)C[C@H](NC(C)C)[C@H]2O)[C@](C)(O)C[C@@H](C)[C@H](O)[C@H](C)[C@@H](O)[C@]1(C)O | > 5 | > 128 | – | –
CC[C@H]1OC(=O)[C@H](C)[C@@H](O[C@@H]2C[C@@](C)(OC)[C@@H](O)[C@H](C)O2)[C@H](C)[C@@H](O[C@@H]2O[C@H](C)C[C@H](N(C)C3COC3)[C@H]2O)[C@](C)(O)C[C@@H](C)[C@H](O)[C@H](C)[C@@H](O)[C@]1(C)O | 5.7 | 32 (≈ 41.1 µM) | – | –
CC[C@H]1OC(=O)[C@H](C)[C@@H](O[C@@H]2C[C@@](C)(OC)[C@@H](O)[C@H](C)O2)[C@H](C)[C@@H](O[C@@H]2O[C@H](C)C[C@H](N(C)C3CCCC3)[C@H]2O)[C@](C)(O)C[C@@H](C)[C@H](O)[C@H](C)[C@@H](O)[C@]1(C)O | > 5 | 128 (≈ 162 µM) | – | –
CC[C@H]1OC(=O)[C@H](C)[C@@H](O[C@@H]2C[C@@](C)(OC)[C@@H](O)[C@H](C)O2)[C@H](C)[C@@H](O[C@@H]2O[C@H](C)C[C@H](NC3CCC3)[C@H]2O)[C@](C)(O)C[C@@H](C)[C@H](O)[C@H](C)[C@@H](O)[C@]1(C)O | > 5 | 16 (≈ 21 µM) | – | –
CC[C@H]1OC(=O)[C@H](C)[C@@H](O[C@@H]2C[C@@](C)(OC)[C@@H](O)[C@H](C)O2)[C@H](C)[C@@H](O[C@@H]2O[C@H](C)C[C@H](N(C)C3CCC3)[C@H]2O)[C@](C)(O)C[C@@H](C)[C@H](O)[C@H](C)[C@@H](O)[C@]1(C)O | 0.35 | 128 (≈ 165 µM) | 90 | 38
CC[C@H]1OC(=O)[C@H](C)[C@@H](O[C@@H]2C[C@@](C)(OC)[C@@H](O)[C@H](C)O2)[C@H](C)[C@@H](O[C@@H]2O[C@H](C)C[C@H](N(C)CC(C)(C)O)[C@H]2O)[C@](C)(O)C[C@@H](C)[C@H](O)[C@H](C)[C@@H](O)[C@H]1C | 0.1 | > 128 | 56 | –
CC[C@H]1OC(=O)[C@H](C)[C@@H](O[C@@H]2C[C@@](C)(OC)[C@@H](O)[C@H](C)O2)[C@H](C)[C@@H](O[C@@H]2O[C@H](C)C[C@H](N(C)C3CCC3)[C@H]2O)[C@](C)(O)C[C@@H](C)[C@H](O)[C@H](C)[C@@H](O)[C@H]1C | 0.3 | > 128 | 71 | –
CC[C@H]1OC(=O)[C@H](C)[C@@H](O[C@@H]2C[C@@](C)(OC)[C@@H](O)[C@H](C)O2)[C@H](C)[C@@H](O[C@@H]2O[C@H](C)C[C@H](N(C)C[C@H](C)O)[C@H]2O)[C@](C)(O)C[C@@H](C)[C@H](O)[C@H](C)[C@@H](O)[C@H]1C | 0.18 | > 128 | 70 | –
CC[C@H]1OC(=O)[C@H](C)[C@@H](O[C@H]2C[C@@](C)(OC)[C@@H](O)[C@H](C)O2)[C@H](C)[C@@H](O[C@@H]2O[C@H](C)C[C@H](N(C)C)[C@H]2O)[C@](C)(O)C[C@@H](C)C(=O)[C@H](C)[C@@H](O)[C@]1(C)O [ERYTHROMYCIN] | – | 0.03 (≈ 0.0409 µM) | – | –
CC[C@H]1OC(=O)[C@H](C)[C@@H](O[C@@H]2C[C@@](C)(OC)[C@@H](O)[C@H](C)O2)[C@H](C)[C@@H](O[C@@H]2O[C@H](C)C[C@H](N(C)C[C@@H](C)O)[C@H]2O)[C@](C)(O)C[C@@H](C)[C@H](O)[C@H](C)[C@@H](O)[C@H]1C | 0.28 | > 128 | 89 | 38
